Legend:
[1] = Reversal index is the ratio of IC50 in the absence of modulator to that of presence of modulator when combined with vinblastine (nM) in T24 cell line; type: functional, T-24
Method in brief: (§1)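 Cells treated in triplicate for 48 h with graded cytotoxic drug, with or without modulator. Survival quantified by sulforhodamine B absorbance at 570 nm. IC50 of the cytotoxic drug derived with and without modulator; reversal index = IC50 without modulator / IC50 with modulator.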

[2] = Reversal index is the ratio of IC50 in the absence of modulator to that of presence of modulator when combined with vinblastine (nM) in NCI/ADR cell line; type: functional; method in brief: as §1
[3] = Reversal index is the ratio of IC50 in the absence of modulator to that of presence of modulator when combined with taxol (nM) in T24 cell line; type: functional, T-24; method in brief: as §1
Mus musculus [4] = assay: In vivo tumor growth inhibition in mice when administered […] at a day 12; type: functional
Method in brief: (§2)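 Balb/c female mice, 6–8 weeks old, with 10^6 JC murine mammary adenocarcinoma cells injected subcutaneously in the right hind quarter. Treatment began once tumors were palpable (day 1), five mice per group. Dosing on days 1, 5 and 9: 100 mg/kg i.p. PGP-4008·HCl with or without 5 mg/kg doxorubicin. Caliper volumes calculated as (L×W²)/2 through day 15; unpaired t-test with Welch correction.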

[5] = Plasma clearance rate after intraperitoneal administration of 100 mg/kg in mice; type: ADME, organism-based; set-up: dose 100 mg/kg, route intraperitoneal; conditions: mouse, ip, read-out: Clp (converted)
Method in brief: (§3)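 Female Swiss-Webster mice, 6–8 weeks old, given 100 mg/kg PGP-4008·HCl intraperitoneally. Blood taken by intracardiac puncture under anesthesia at 1–240 min, three animals per time point. Samples precipitated with ice-cold acetonitrile with 2-naphthol internal standard, then HPLC read at 254 nm against a standard curve. Two-compartment model fit.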

[6] = Reversal index is the ratio of IC50 in the absence of modulator to that of presence of modulator when combined with cisplatin (uM) in P388/ADR cell line; type: functional; method in brief: as §1
[7] = Reversal index is the ratio of IC50 in the absence of modulator to that of presence of modulator when combined with vincristine (nM) in MCF-7 cell line; type: functional, MCF7; method in brief: as §1
[8] = Reversal index is the ratio of IC50 in the absence of modulator to that of presence of modulator when combined with vincristine (nM) in T24 cell line; type: functional, T-24; method in brief: as §1
[9] = Reversal index is the ratio of IC50 in the absence of modulator to that of presence of modulator when combined with 5-fluorouracil (uM) in NCI/ADR cell line; type: functional; method in brief: as §1
[10] = biological target: ATP-dependent translocase ABCB1 (Homo sapiens, UniProt P08183); assay: Compound was evaluated for broad range of antagonistic activity against P-glycoprotein (Pgp) value expressed as IC20; type: functional
[11] = Reversal index is the ratio of IC50 in the absence of modulator to that of presence of modulator when combined with vincristine (nM) in MCF-7/VP cell line; type: functional; method in brief: as §1
[12] = Reversal index is the ratio of IC50 in the absence of modulator to that of presence of modulator when combined with 5-fluorouracil (uM) in P388/ADR cell line; type: functional; method in brief: as §1
[13] = Reversal index is the ratio of IC50 in the absence of modulator to that of presence of modulator when combined with vinblastine (nM) in P388/ADR cell line; type: functional; method in brief: as §1
[14] = Reversal index is the ratio of IC50 in the absence of modulator to that of presence of modulator when combined with vincristine (nM) in NCI/ADR cell line; type: functional; method in brief: as §1
Mus musculus [15] = assay: Volume of distribution after intraperitoneal administration of 100 mg/kg in mice; type: ADME, organism-based; set-up: dose 100 mg/kg, route intraperitoneal; conditions: in vivo, ip; method in brief: as §3
Mus musculus [16] = assay: In vivo tumor growth inhibition in mice when […] at a day 1; type: functional; method in brief: as §2
[17] = Reversal index is the ratio of IC50 in the absence of modulator to that of presence of modulator when combined with vinblastine (nM) in MCF-7 cell line; type: functional, MCF7; method in brief: as §1
[18] = Maximum concentration in plasma was determined after intraperitoneal administration of 100 mg/kg in mice; type: ADME, organism-based; set-up: dose 100 mg/kg, route intraperitoneal; conditions: mouse, ip; method in brief: as §3
[19] = Reversal index is the ratio of IC50 in the absence of modulator to that of presence of modulator when combined with taxol (nM) in MCF-7/VP cell line; type: functional; method in brief: as §1
[20] = Reversal index is the ratio of IC50 in the absence of modulator to that of presence of modulator when combined with 5-Fluorouracil (uM) in T24 cell line; type: functional, T-24; method in brief: as §1
Mus musculus [21] = assay: AUMC after intraperitoneal administration of 100 mg/kg in mice; type: ADME, organism-based; set-up: dose 100 mg/kg, route intraperitoneal; conditions: in vivo, ip; method in brief: as §3
[22] = Reversal index is the ratio of IC50 in the absence of modulator to that of presence of modulator when combined with doxorubicin (uM) in P388/ADR cell line
[23] = Reversal index is the ratio of IC50 in the absence of modulator to that of presence of modulator when combined with vincristine (nM) in P388/ADR cell line; type: functional; method in brief: as §1
MCF-7 (Homo sapiens) = assay: Toxicity against MCF-7 cells
[24] = Reversal index is the ratio of IC50 in the absence of modulator to that of presence of modulator when combined with taxol (nM) in MCF-7 cell line; type: functional, MCF7; method in brief: as §1
Mus musculus [25] = assay: In vivo tumor growth inhibition in mice when administered subcutaneously at a day 5; type: functional; conditions: in the assay text read “intraperitoneally” for “subcutaneously”; method in brief: as §2
[26] = Reversal index is the ratio of IC50 in the absence of modulator to that of presence of modulator when combined with vinblastine (nM) in MCF-7/VP cell line; type: functional; method in brief: as §1
[27] = Reversal index is the ratio of IC50 in the absence of modulator to that of presence of modulator when combined with taxol (nM) in NCI/ADR cell line; type: functional; method in brief: as §1
[28] = Reversal index is the ratio of IC50 in the absence of modulator to that of presence of modulator when combined with cisplatin (uM) in NCI/ADR cell line; type: functional; method in brief: as §1
Mus musculus [29] = assay: In vivo tumor growth inhibition in mice when administered […] at a day 9; type: functional; method in brief: as §2
Mus musculus [30] = assay: In vivo tumor growth inhibition in mice when […] at a day 15; type: functional; method in brief: as §2
[31] = Reversal index is the ratio of IC50 in the absence of modulator to that of presence of modulator when combined with taxol (nM) in P388/ADR cell line
Mus musculus [32] = assay: The second majority of the volume of distribution after intraperitoneal administration of 100 mg/kg in mice; type: ADME, organism-based; set-up: dose 100 mg/kg, route intraperitoneal; conditions: in vivo, ip; method in brief: as §3
Mus musculus [33] = assay: Volume of the first compartment after intraperitoneal administration of 100 mg/kg in mice; conditions: in vivo, ip
[34] = Reversal index is the ratio of IC50 in the absence of modulator to that of presence of modulator when combined with cisplatin (uM) in MCF-7/VP cell line; type: functional; method in brief: as §1
[35] = Reversal index is the ratio of IC50 in the absence of modulator to that of presence of modulator when combined with cisplatin (uM) in T24 cell line; type: functional, T-24; method in brief: as §1
[36] = Compound was evaluated for broad range of antagonistic activity against multi drug resistance-related protein (MRP) value expressed as IC20; type: functional; set-up: unit not given here
[37] = Reversal index is the ratio of IC50 in the absence of modulator to that of presence of modulator when combined with cisplatin (uM) in MCF-7 cell line; type: functional, MCF7; method in brief: as §1
[38] = Reversal index is the ratio of IC50 in the absence of modulator to that of presence of modulator when combined with 5-Fluorouracil (uM) in MCF-7 cell line; type: functional, MCF7; method in brief: as §1
[39] = Reversal index is the ratio of IC50 in the absence of modulator to that of presence of modulator when combined with 5-fluorouracil (uM) in MCF-7/VP cell line; type: functional; method in brief: as §1

Chain of ATP-dependent translocase ABCB1 (P08183 whole entry): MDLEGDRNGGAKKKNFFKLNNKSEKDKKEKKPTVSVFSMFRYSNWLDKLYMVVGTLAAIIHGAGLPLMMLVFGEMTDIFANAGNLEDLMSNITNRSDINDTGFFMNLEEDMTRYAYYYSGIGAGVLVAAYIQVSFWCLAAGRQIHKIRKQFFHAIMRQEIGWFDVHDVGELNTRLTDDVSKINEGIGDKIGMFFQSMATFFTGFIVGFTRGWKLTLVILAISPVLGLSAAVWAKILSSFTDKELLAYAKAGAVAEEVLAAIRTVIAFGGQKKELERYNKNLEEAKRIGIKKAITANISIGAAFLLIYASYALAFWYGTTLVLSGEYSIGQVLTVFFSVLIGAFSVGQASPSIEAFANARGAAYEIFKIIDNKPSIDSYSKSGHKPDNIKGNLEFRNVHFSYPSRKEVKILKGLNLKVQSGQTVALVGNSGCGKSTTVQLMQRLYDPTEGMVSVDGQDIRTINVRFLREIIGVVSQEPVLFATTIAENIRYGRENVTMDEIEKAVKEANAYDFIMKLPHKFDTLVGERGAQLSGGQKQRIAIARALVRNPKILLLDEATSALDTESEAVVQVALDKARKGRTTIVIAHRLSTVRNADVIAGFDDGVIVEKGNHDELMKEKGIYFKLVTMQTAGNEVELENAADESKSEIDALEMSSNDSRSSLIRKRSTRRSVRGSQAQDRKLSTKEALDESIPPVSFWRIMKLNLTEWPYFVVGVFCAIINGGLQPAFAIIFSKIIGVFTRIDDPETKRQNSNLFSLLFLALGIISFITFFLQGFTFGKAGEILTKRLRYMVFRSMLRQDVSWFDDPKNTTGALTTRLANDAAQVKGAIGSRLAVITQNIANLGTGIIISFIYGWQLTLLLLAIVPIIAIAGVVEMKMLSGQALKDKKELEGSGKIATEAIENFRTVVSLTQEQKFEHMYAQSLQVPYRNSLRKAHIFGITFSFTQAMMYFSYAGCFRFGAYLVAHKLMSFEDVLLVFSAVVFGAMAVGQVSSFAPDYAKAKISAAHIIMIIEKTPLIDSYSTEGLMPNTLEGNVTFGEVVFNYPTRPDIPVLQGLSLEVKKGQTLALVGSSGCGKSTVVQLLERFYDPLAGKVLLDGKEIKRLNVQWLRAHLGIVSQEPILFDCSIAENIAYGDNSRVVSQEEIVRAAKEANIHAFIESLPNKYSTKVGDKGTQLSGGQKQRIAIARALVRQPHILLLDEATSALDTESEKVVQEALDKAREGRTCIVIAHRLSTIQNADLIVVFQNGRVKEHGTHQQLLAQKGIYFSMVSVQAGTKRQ

Row | SMILES | RI [1] | RI [2] | RI [3] | RI [6] | RI [7] | RI [8] | RI [9] | RI [11] | RI [12] | RI [13] | RI [14] | RI [17] | RI [19] | RI [20] | RI [22] | RI [23] | RI [24] | RI [26] | RI [27] | RI [28] | further results
1 | O=C(Cc1ccccc1)Nc1c2c(nc3ccccc13)N(Cc1ccccc1)CC2 | 3.8 | 35 | 1.2 | 1.9 | 0.9 | 1.5 | 1 | 1 | 0.7 | 63 | 18 | 1.8 | 0.8 | 2.6 | 200 | 30 | 0.9 | 1.3 | 70 | 1.2 | Tumor volume (Mus musculus [4]): 1280 mm**3; CL/F [5]: 1.34 mL/min; Activity [10]: 10.7; Vdss (Mus musculus [15]): 43 mL; Tumor volume (Mus musculus [16]): 380 mm**3; Cmax [18]: 197 µg/mL; AUMC (Mus musculus [21]): 9.4 µg·h²/mL; Toxicity (MCF-7 (Homo sapiens)): 13 µM; Tumor volume (Mus musculus [25]): 470 mm**3; Tumor volume (Mus musculus [29]): 1030 mm**3; Tumor volume (Mus musculus [30]): 2000 mm**3; RI [31]: 202; V2 (Mus musculus [32]): 40.5 mL; V1 (Mus musculus [33]): 2.3 mL; RI [34]: 0.8; RI [35]: 1.1; Activity [36]: 0.7
2 | COc1ccc(CCN(C)CCCC(C#N)(c2ccc(OC)c(OC)c2)C(C)C)cc1OC (configuration not stated) | 2.7 | 173 | 1.6 | 2 | 4.6 | 3.7 | 0.9 | 15 | 0.7 | 61 | 50 | 1.2 | 1.1 | 1.6 | 1000 | 112 | 1.1 | 2.4 | 106 | 1.1 | RI [37]: 1.1; RI [38]: 0.9; RI [34]: 0.8; RI [35]: 1; RI [39]: 0.9
